Calls of active or inactive are those of the source. The calls are words filed in the database; no cut-off is given here.
What was measured:
[1] = target: T1, Protein mono-ADP-ribosyltransferase PARP10 (Homo sapiens) (UniProt Q53GL7); assay: Inhibition of human recombinant PARP10 at 10 uM incubated for 1 hr using NAD+, biotinylated NAD+ and activated DNA by luminescence based assay
T1 sequence (whole entry): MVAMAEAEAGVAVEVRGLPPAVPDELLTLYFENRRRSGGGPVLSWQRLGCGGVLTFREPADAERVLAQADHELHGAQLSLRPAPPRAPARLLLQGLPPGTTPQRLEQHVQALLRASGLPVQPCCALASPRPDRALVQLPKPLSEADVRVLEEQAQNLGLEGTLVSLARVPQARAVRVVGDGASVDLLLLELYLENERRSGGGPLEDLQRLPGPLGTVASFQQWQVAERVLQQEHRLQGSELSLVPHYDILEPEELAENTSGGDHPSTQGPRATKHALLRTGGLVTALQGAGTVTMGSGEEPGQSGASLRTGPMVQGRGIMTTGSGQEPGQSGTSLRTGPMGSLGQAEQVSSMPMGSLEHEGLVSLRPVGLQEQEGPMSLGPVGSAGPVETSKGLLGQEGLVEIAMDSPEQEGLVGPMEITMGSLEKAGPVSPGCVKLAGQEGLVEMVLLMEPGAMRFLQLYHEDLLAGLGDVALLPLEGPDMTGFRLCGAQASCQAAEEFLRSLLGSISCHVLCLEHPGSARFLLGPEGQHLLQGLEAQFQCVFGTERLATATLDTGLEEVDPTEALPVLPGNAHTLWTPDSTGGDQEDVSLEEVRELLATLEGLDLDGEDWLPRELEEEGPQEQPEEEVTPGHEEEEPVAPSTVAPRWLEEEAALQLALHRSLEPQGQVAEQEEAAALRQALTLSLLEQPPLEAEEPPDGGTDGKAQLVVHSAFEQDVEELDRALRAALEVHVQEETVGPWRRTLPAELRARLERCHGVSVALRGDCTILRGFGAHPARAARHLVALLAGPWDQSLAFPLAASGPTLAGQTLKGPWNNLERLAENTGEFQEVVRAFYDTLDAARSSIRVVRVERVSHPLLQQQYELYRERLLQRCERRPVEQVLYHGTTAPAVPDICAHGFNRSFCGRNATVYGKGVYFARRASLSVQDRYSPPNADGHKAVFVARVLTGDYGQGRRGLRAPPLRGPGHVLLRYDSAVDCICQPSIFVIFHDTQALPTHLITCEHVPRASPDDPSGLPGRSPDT
Procedure, shortened: (§1)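 Recombinant PARP enzyme reactions were run in duplicate for 1 h at rt on histone-coated plates in Tris·HCl pH 8.0 buffer with NAD+, biotinylated NAD+ and activated DNA. Detection used streptavidin-HRP for 30 min at rt, then a chemiluminescent developer. % inhibition = 100 − % activity, scaled between the no-compound (100%) and no-enzyme (0%) signals.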

DLD-1 = assay: Growth inhibition of human DLD1 cells at 1 uM to 10 uM; format: functional, cell-based
Procedure, shortened: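 DLD-1 colorectal cancer cells seeded at 5 × 10^3 in a colony growth assay. Cells were dosed daily with 1, 5 or 10 μM compound in DMSO, with DMSO alone as the negative control. After 10 days cells were fixed in 10% methanol/acetic acid, stained with 1% crystal violet and quantified by image analysis. Mean ± SEM of at least three independent experiments.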

[2] = target: T2, Protein mono-ADP-ribosyltransferase PARP3 (Homo sapiens) (UniProt Q9Y6F1); assay: Inhibition of human recombinant PARP3 at 10 uM incubated for 1 hr using NAD+, biotinylated NAD+ and activated DNA by luminescence based assay; procedure, shortened: as §1
T2 sequence (whole entry): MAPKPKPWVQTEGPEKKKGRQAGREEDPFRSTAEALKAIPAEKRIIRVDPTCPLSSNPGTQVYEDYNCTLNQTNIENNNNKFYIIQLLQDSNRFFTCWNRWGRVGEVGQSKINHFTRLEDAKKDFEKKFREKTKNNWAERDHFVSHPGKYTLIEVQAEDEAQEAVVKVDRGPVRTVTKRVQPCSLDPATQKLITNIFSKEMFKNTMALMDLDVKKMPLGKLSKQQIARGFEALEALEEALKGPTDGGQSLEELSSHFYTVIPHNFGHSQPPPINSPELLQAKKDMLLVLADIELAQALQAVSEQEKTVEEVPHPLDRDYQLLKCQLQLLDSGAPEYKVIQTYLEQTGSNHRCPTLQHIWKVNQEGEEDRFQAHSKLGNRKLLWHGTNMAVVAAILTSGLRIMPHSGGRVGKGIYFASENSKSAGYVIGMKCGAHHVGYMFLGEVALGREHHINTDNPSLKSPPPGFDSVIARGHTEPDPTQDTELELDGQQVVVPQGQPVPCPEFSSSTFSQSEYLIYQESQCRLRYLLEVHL

For `CC(C)(C)c1ccc(-c2nc3c(sc4ccccc43)c(=O)[nH]2)cc1`, the inhibition [1] was 3%, the “growth inhibition (GI)” value (DLD-1) was “Active” and the inhibition [2] was 1%.

— ChEMBL document CHEMBL3351316, “Scaffold hopping approach on the route to selective tankyrase inhibitors” (Eur J Med Chem, 2014)
